What was measured:
[1] = target: Dual specificity tyrosine-phosphorylation-regulated kinase 4 (Homo sapiens) (UniProt Q9NR20); experiment: Inhibition of DYRK4 (unknown origin) using [gamma-33P]ATP assessed as residual activity at 3 uM
In short: (§1)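 Reaction Biology HotSpot radiometric profiling panel of 288 kinases (261 wild-type, 27 mutant). Kinase activity was read out by incorporation of [γ-33P]ATP.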

[2] = target: Phosphorylase b kinase gamma catalytic chain, liver/testis isoform (Homo sapiens) (UniProt P15735); experiment: Inhibition of PHKg2 (unknown origin) using [gamma-33P]ATP assessed as residual activity at 3 uM
[3] = tested on: Mast/stem cell growth factor receptor Kit (Homo sapiens), P10721 [D816H]; experiment: Inhibition of c-Kit D816H mutant (unknown origin) using [gamma-33P]ATP assessed as residual activity at 3 uM
Chain of Mast/stem cell growth factor receptor Kit (Homo sapiens), P10721 [D816H] (P10721 whole entry D816H): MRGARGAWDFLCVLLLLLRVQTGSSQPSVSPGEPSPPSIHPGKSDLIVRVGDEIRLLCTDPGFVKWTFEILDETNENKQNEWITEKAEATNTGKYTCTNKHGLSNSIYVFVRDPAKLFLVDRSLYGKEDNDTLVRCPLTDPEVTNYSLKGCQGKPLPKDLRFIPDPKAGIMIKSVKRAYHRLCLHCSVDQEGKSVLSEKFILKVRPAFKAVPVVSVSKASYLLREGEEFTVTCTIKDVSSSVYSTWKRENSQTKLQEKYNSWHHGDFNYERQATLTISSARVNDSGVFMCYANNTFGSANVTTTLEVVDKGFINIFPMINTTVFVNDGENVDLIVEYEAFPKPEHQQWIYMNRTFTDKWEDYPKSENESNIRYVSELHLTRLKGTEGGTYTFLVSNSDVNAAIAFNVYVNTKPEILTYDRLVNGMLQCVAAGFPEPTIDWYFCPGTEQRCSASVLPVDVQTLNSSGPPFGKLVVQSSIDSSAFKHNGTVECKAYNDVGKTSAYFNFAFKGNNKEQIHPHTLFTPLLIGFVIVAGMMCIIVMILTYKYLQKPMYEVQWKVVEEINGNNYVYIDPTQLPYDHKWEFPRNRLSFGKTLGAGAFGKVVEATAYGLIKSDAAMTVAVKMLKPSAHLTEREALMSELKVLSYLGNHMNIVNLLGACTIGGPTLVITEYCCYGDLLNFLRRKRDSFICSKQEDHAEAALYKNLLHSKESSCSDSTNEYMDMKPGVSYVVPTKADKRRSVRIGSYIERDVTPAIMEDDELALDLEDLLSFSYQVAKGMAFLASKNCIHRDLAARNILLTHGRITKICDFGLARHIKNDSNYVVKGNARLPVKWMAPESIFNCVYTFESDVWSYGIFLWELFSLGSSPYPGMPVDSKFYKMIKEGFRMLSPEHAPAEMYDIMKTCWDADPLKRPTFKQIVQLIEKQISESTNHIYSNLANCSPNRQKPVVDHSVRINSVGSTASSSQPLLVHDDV

[4] = target: Protein kinase C gamma type (Homo sapiens) (UniProt P05129); experiment: Inhibition of PKCgamma (unknown origin) using [gamma-33P]ATP assessed as residual activity at 3 uM
[5] = target: Casein kinase II subunit alpha (Homo sapiens) (UniProt P68400); experiment: Inhibition of CK2a (unknown origin) using [gamma-33P]ATP assessed as residual activity at 3 uM; in short: as §1
[6] = target: Epidermal growth factor receptor (Homo sapiens) (UniProt P00533); experiment: Inhibition of EGFR (unknown origin) using [gamma-33P]ATP assessed as residual activity at 3 uM; in short: as §1
[7] = target: Calcium/calmodulin-dependent protein kinase type II subunit beta (Homo sapiens) (UniProt Q13554); experiment: Inhibition of CAMK2b (unknown origin) using [gamma-33P]ATP assessed as residual activity at 3 uM
In short: (§2)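 Radiometric profiling across 288 kinases (261 wild-type, 27 mutant), run as an outsourced service. Inhibition read out as [gamma-33P]ATP incorporation into substrate.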

[8] = target: Ephrin type-A receptor 2 (Homo sapiens) (UniProt P29317); experiment: Inhibition of EPHA2 (unknown origin) using [gamma-33P]ATP assessed as residual activity at 3 uM; in short: as §1
[9] = target: Rho-associated protein kinase 2 (Homo sapiens) (UniProt O75116); experiment: Inhibition of ROCK2 (unknown origin) using [gamma-33P]ATP assessed as residual activity at 3 uM
[10] = target: Aurora kinase A (Homo sapiens) (UniProt O14965); experiment: Inhibition of Aurora A (unknown origin) using [gamma-33P]ATP assessed as residual activity at 3 uM; in short: as §2
[11] = target: Ephrin type-B receptor 1 (Homo sapiens) (UniProt P54762); experiment: Inhibition of EPHB1 (unknown origin) using [gamma-33P]ATP assessed as residual activity at 3 uM; in short: as §1
[12] = target: Serine/threonine-protein kinase mTOR (Homo sapiens) (UniProt P42345); experiment: Inhibition of mTOR (unknown origin) using [gamma-33P]ATP assessed as residual activity at 3 uM
[13] = target: Serine/threonine-protein kinase VRK1 (Homo sapiens) (UniProt Q99986); experiment: Inhibition of VRK1 (unknown origin) using [gamma-33P]ATP assessed as residual activity at 3 uM
[14] = tested on: Proto-oncogene tyrosine-protein kinase receptor Ret (Homo sapiens), P07949 [V804L]; experiment: Inhibition of RET V804L mutant (unknown origin) using [gamma-33P]ATP assessed as residual activity at 3 uM
[15] = target: Serine/threonine-protein kinase Nek7 (Homo sapiens) (UniProt Q8TDX7); experiment: Inhibition of NEK7 (unknown origin) using [gamma-33P]ATP assessed as residual activity at 3 uM
[16] = target: Mitogen-activated protein kinase 9 (Homo sapiens) (UniProt P45984); experiment: Inhibition of JNK2a2 (unknown origin) using [gamma-33P]ATP assessed as residual activity at 3 uM
In short: (§3)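 Radiometric kinase profiling service covering 288 kinases (261 wild-type, 27 mutant). Inhibition was read as incorporation from [γ-³³P]ATP.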

[17] = target: Serine/threonine-protein kinase STK11 (Homo sapiens) (UniProt Q15831); experiment: Inhibition of LKB1 (unknown origin) using [gamma-33P]ATP assessed as residual activity at 3 uM; in short: as §3
[18] = target: Tyrosine-protein kinase Fgr (Homo sapiens, UniProt P09769); experiment: Inhibition of FGR (unknown origin) using [gamma-33P]ATP assessed as residual activity at 3 uM
[19] = target: Serine/threonine-protein kinase Nek1 (Homo sapiens) (UniProt Q96PY6); experiment: Inhibition of NEK1 (unknown origin) using [gamma-33P]ATP assessed as residual activity at 3 uM
[20] = target: Serine/threonine-protein kinase MRCK beta (Homo sapiens) (UniProt Q9Y5S2); experiment: Inhibition of MRCKB (unknown origin) using [gamma-33P]ATP assessed as residual activity at 3 uM
[21] = target: cGMP-dependent protein kinase 1 (Homo sapiens) (UniProt Q13976); experiment: Inhibition of PKG1b (unknown origin) using [gamma-33P]ATP assessed as residual activity at 3 uM
Chain of cGMP-dependent protein kinase 1 (Homo sapiens) (Q13976 whole entry): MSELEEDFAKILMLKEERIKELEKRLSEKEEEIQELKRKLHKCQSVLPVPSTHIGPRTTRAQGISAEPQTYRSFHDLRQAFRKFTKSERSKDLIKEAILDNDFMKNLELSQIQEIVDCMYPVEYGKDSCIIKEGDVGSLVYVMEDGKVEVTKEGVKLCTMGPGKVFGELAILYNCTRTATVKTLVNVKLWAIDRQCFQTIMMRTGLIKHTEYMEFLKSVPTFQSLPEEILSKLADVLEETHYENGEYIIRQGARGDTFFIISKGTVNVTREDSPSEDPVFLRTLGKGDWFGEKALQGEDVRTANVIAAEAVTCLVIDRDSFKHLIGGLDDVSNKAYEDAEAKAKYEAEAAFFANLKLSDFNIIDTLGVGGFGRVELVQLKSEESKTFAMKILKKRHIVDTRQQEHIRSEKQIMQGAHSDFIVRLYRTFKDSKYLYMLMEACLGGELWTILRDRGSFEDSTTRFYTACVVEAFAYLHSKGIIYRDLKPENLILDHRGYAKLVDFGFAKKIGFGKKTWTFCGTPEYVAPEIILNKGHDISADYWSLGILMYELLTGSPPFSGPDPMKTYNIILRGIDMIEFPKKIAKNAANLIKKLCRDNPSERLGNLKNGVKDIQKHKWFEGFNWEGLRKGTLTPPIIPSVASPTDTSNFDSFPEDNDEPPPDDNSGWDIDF

[22] = target: Serine/threonine-protein kinase Nek2 (Homo sapiens) (UniProt P51955); experiment: Inhibition of NEK2 (unknown origin) using [gamma-33P]ATP assessed as residual activity at 3 uM
[23] = target: cGMP-dependent protein kinase 2 (Homo sapiens) (UniProt Q13237); experiment: Inhibition of PKG2 (unknown origin) using [gamma-33P]ATP assessed as residual activity at 3 uM
[24] = target: Serine/threonine-protein kinase Sgk1 (Homo sapiens) (UniProt O00141); experiment: Inhibition of SGK1 (unknown origin) using [gamma-33P]ATP assessed as residual activity at 3 uM
Chain of Serine/threonine-protein kinase Sgk1 (Homo sapiens) (O00141 whole entry): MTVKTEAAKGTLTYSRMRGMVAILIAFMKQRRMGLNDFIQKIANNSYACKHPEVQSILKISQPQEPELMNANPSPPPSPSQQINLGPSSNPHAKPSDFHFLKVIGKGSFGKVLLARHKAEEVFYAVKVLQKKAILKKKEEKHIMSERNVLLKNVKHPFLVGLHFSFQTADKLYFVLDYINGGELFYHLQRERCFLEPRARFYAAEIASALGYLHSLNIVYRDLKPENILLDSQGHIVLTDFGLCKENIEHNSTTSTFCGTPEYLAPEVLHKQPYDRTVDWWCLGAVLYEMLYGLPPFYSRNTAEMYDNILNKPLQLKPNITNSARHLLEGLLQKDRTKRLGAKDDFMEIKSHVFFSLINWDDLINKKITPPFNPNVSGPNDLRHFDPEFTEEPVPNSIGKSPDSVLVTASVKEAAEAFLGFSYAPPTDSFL

[25] = tested on: Tyrosine-protein kinase ABL1 (Homo sapiens), P00519 [T315I]; experiment: Inhibition of ABL1 T315I mutant (unknown origin) using [gamma-33P]ATP assessed as residual activity at 3 uM; in short: as §2
[26] = target: Serine/threonine-protein kinase pim-1 (Homo sapiens) (UniProt P11309); experiment: Inhibition of PIM1 (unknown origin) using [gamma-33P]ATP assessed as residual activity at 3 uM
[27] = target: Ribosomal protein S6 kinase alpha-1 (Homo sapiens) (UniProt Q15418); experiment: Inhibition of RSK1 (unknown origin) using [gamma-33P]ATP assessed as residual activity at 3 uM
[28] = target: Receptor tyrosine-protein kinase erbB-4 (Homo sapiens) (UniProt Q15303); experiment: Inhibition of ErbB4 (unknown origin) using [gamma-33P]ATP assessed as residual activity at 3 uM; in short: as §1
Chain of Receptor tyrosine-protein kinase erbB-4 (Homo sapiens) (Q15303 whole entry): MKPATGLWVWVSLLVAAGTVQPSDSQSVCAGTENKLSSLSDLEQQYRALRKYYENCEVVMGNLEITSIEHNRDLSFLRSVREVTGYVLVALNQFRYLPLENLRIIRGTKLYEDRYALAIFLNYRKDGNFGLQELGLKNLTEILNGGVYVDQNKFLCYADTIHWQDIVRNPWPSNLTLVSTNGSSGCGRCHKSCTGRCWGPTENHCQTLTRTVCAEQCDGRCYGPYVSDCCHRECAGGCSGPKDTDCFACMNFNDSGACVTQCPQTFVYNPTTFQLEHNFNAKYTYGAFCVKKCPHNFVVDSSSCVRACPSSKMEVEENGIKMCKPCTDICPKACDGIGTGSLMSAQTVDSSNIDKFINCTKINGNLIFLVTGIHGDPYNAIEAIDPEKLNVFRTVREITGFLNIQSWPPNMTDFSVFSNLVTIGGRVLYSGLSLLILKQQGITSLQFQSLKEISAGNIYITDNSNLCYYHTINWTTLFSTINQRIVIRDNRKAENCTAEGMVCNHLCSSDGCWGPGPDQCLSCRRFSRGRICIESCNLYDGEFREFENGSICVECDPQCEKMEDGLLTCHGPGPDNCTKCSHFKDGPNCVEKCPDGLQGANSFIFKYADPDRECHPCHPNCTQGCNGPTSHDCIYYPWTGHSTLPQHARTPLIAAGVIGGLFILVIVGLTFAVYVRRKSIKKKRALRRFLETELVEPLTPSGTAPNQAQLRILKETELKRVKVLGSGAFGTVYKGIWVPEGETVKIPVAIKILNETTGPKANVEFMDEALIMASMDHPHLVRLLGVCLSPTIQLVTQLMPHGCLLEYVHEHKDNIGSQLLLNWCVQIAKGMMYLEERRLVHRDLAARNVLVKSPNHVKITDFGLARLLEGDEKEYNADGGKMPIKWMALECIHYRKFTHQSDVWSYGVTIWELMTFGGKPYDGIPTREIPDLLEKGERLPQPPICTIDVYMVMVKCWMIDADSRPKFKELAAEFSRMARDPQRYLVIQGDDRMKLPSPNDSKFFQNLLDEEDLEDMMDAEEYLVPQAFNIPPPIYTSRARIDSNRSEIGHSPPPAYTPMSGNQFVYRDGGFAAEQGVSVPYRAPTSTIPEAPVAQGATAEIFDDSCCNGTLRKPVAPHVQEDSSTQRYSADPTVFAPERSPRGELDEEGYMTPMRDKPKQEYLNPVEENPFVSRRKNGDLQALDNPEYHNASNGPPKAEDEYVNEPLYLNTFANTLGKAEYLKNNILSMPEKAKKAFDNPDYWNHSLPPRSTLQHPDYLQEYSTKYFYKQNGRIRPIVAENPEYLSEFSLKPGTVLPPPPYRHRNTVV

[29] = target: Tyrosine-protein kinase JAK2 (Homo sapiens) (UniProt O60674); experiment: Inhibition of JAK2 (unknown origin) using [gamma-33P]ATP assessed as residual activity at 3 uM; in short: as §3
[30] = target: Tyrosine-protein kinase Fer (Homo sapiens) (UniProt P16591); experiment: Inhibition of FER (unknown origin) using [gamma-33P]ATP assessed as residual activity at 3 uM; in short: as §1
Chain of Tyrosine-protein kinase Fer (Homo sapiens) (P16591 whole entry, looked up): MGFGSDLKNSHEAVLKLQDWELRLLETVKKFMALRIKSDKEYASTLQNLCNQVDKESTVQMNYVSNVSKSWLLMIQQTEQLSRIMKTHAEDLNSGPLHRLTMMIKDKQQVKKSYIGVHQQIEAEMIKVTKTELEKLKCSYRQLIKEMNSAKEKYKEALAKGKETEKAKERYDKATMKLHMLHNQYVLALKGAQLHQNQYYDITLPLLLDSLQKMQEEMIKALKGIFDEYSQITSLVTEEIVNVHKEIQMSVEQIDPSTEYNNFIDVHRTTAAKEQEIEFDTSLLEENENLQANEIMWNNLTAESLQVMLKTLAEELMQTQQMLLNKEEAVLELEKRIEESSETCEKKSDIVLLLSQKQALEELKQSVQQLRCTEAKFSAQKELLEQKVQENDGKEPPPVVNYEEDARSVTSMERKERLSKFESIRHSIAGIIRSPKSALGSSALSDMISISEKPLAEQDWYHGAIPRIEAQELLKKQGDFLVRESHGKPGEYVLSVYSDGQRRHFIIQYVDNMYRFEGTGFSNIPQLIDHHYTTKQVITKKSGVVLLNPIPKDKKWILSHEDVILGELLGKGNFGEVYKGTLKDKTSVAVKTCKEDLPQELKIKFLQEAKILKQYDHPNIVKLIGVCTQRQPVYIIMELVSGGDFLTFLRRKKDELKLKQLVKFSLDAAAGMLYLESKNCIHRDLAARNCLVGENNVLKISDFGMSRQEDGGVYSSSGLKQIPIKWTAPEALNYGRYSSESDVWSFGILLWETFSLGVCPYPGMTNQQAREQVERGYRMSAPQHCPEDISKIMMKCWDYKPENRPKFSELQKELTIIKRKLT

[31] = target: Death-associated protein kinase 3 (Homo sapiens) (UniProt O43293); experiment: Inhibition of ZIPK (unknown origin) using [gamma-33P]ATP assessed as residual activity at 3 uM
[32] = target: G protein-coupled receptor kinase 5 (Homo sapiens) (UniProt P34947); experiment: Inhibition of GRK5 (unknown origin) using [gamma-33P]ATP assessed as residual activity at 3 uM; in short: as §3

Activity [1]: 103% | Activity [2]: 85% | Activity [3]: 52% | Activity [4]: 96% | Activity [5]: 89% | Activity [6]: 97% | Activity [7]: 90% | Activity [8]: 90% | Activity [9]: 94% | Activity [10]: 90% | Activity [11]: 80% | Activity [12]: 100% | Activity [13]: 81% | Activity [14]: 94% | Activity [15]: 101% | Activity [16]: 98% | Activity [17]: 98% | Activity [18]: 47% | Activity [19]: 87% | Activity [20]: 101% | Activity [21]: 102% | Activity [22]: 96% | Activity [23]: 93% | Activity [24]: 82% | Activity [25]: 93% | Activity [26]: 96% | Activity [27]: 96% | Activity [28]: 90% | Activity [29]: 103% | Activity [30]: 96% | Activity [32]: 103%
SMILES: CCc1ccc(-c2ccc3c(c2)-c2[nH]ncc2S(=O)(=O)N3C)cc1
Activity [31]: 97%
